Published values of several laboratories.
FLT3 D835Y: Receptor-type tyrosine-protein kinase FLT3 (FLT3, Homo sapiens, UniProt P36888, D835Y)
FLT3 N841I: Receptor-type tyrosine-protein kinase FLT3 (FLT3, Homo sapiens, UniProt P36888, N841I)
FLT3: Receptor-type tyrosine-protein kinase FLT3 (FLT3, Homo sapiens, UniProt P36888)

| Compound | target | assay | conditions | measurement | result |
| --- | --- | --- | --- | --- | --- |
| COc1ccc2[nH]c3c4[nH]c5ccc(OC)cc5c4c4c(c3c2c1)C(=O)NC4=O | Receptor-type tyrosine-protein kinase FLT3 (FLT3, Homo sapiens, UniProt P36888, D835V) | binding | 1 µM | remaining binding | 4% |
| COc1ccc2oc(-c3ccc4nc(N)oc4c3)c/c(=N\c3ccccc3NC(=O)CCN)c2c1 | FLT3 D835Y | cell-free assay | 1 µM | remaining signal | 92% |
| CC#CC(=O)N1CCC[C@H]1c1nc(-c2ccc(C(=O)Nc3ccccn3)cc2)c2c(N)nccn12 | FLT3 N841I | enzyme activity, inhibitor | 1 µM | inhibition | 18% |
| CN(C)C(=O)c1cc2cnc(Nc3ccc(-c4ccc5c(=O)cc(N6CCOCC6)oc5c4)cc3)nc2n1C1CCCC1 | FLT3 | binding, competition with immobilised ligand | 1 µM | remaining binding | 3.9% |
| CCCCC(=O)Nc1ccc(-c2ccc3ncn(CCC)c(=O)c3c2)cn1 | FLT3 D835Y | binding, competition with immobilised ligand | 0.5 µM | remaining binding | 96% |
| CN1CCN(C(=O)c2ccc(NC(=O)Nc3ccc(N(C)c4ccnc(Nc5ccc(CS(C)(=O)=O)cc5)n4)cc3)cc2)CC1 | Receptor-type tyrosine-protein kinase FLT3 (FLT3, Homo sapiens, UniProt P36888, K663Q) | binding | 1 µM | remaining binding | 0% |
| C#Cc1cc(-c2cc(Nc3nc(N[C@@H](C)c4ccc(F)cn4)ncc3Cl)n[nH]2)ccc1C=O | FLT3 D835Y | enzyme activity, inhibitor | 0.2 µM | inhibition | 98.5% |
| Cc1n[nH]c2ccc3nc(-c4ccc(C(=O)NCCN(C)C)cc4F)c4c(c3c12)CCCC4 | FLT3 | enzyme activity, inhibitor, radiometric | 0.5 µM | remaining activity | 22% |
| Cc1cc(S(=O)(=O)N[C@H]2CC[C@H](CN3CCN(c4ccc(C5CCC(=O)NC5=O)cc4F)CC3)CC2)ccc1Nc1ncc(C(F)(F)F)c(N2CCC[C@](C)(O)C2)n1 (stereo partly drawn) | FLT3 N841I | binding, competition with immobilised ligand | 1 µM | remaining binding | 47% |
| O=C1C=C(Nc2ccc(OCc3cn(Cc4ccccc4)nn3)cc2)C(=O)c2ccccc21 | FLT3 | enzyme activity, inhibitor, radiometric | 10 µM | inhibition | 46% |
| C[C@]1(O)CCCN(c2nc(Nc3ccc(S(=O)(=O)N[C@H]4CC[C@H](CN5CCN(c6ccc(C7CCC(=O)NC7=O)cc6F)CC5)CC4)cc3Cl)ncc2C(F)(F)F)C1 (stereo partly drawn) | FLT3 N841I | binding, competition with immobilised ligand | 1 µM | remaining binding | 68% |
| C[C@H]1CC[C@H](n2c3cnccc3c3cnc(Nc4ccc5c(n4)CCN(C(=O)CO)C5)nc32)CC1 | FLT3 D835Y | cell-free assay | 1 µM | remaining signal | 1% |
| C=CC(=O)N1CCC([C@@H]2CCNc3c(C(N)=O)c(-c4ccc(Oc5ccccc5)cc4)nn32)CC1 | FLT3 D835Y | enzyme activity, inhibitor | 1 µM | inhibition | 81% |
| Cc1ccc(NC(=O)c2ccnc(C(F)(F)F)c2)cc1-c1cc(OCCO)nc(N2CCOCC2)c1 | FLT3 N841I | binding | 1 µM | remaining binding | 82% |
| C1=C/COCc2cc(ccc2OCCN2CCCC2)Nc2nccc(n2)-c2cccc(c2)COC/1 | FLT3 N841I | binding | 0.1 µM | remaining binding | 4.3% |
